From ChEMBL document CHEMBL1136634, “Synthesis and photoreactivity of caged blockers for glutamate transporters” (Bioorg Med Chem Lett, 2003)

Assays:
[1] = Half-life was determined; format: ADME; conditions: human
[2] = Glutamate uptake inhibition assay on glutamate transporters (excitatory amino acid transporters EAAT2) stably expressed on MDCK cells before U.V radiation; format: cell-based; conditions: Canis lupus familiaris
[3] = Glutamate uptake inhibition assay on glutamate transporters (excitatory amino acid transporters EAAT2) stably expressed on MDCK cells after 10 min U.V irradiation; format: cell-based; conditions: Canis lupus familiaris, light or radiation study
In short: (§1)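 Before assay, caged compound in PBS(+) (1 mM CaCl2, 1 mM MgCl2, pH 7.4) was held in 1 mm quartz cuvettes in a dark box and irradiated with a 365 nm UV hand lamp at room temperature. Relative specific uptake came from three experiments, and IC50 was derived.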

[4] = Glutamate uptake inhibition assay on glutamate transporters (excitatory amino acid transporters EAAT2) stably expressed on MDCK cells after 1 min U.V irradiation; format: cell-based; conditions: Canis lupus familiaris, light or radiation study; in short: as §1
[5] = Glutamate uptake inhibition assay on glutamate transporters (excitatory amino acid transporters EAAT2) stably expressed on MDCK cells after 20 min U.V irradiation; format: cell-based; conditions: Canis lupus familiaris, light or radiation study; in short: as §1
[6] = Glutamate uptake inhibition assay on glutamate transporters (excitatory amino acid transporters EAAT2) stably expressed on MDCK cells after 5 min U.V irradiation; format: cell-based; conditions: Canis lupus familiaris, light or radiation study; in short: as §1
[7] = Glutamate uptake inhibition assay on EAAT2 stably expressed on MDCK cells; format: cell-based, Canis lupus familiaris

| SMILES | half-life [1] [min] | IC50 [2] [µM] | IC50 ([7]; Canis lupus familiaris, MDCK) [µM] | also measured |
| --- | --- | --- | --- | --- |
| N[C@H](C(=O)OCc1cc(=O)oc2cc(OCC(=O)O)ccc12)[C@H](OCc1ccccc1)C(=O)O | 3.7 | 124 |  | IC50 [3]: 7 µM; IC50 [4]: 24 µM; IC50 [5]: 5.6 µM; IC50 [6]: 8.6 µM |
| COc1ccc2c(COC(=O)[C@@H](N)[C@H](OCc3ccccc3)C(=O)O)cc(=O)oc2c1 | 3.9 |  | 124 |  |
| N[C@H](C(=O)O)[C@H](OCc1ccccc1)C(=O)O |  | 1.3 |  |  |
| COc1cc(C(C)OC(=O)[C@@H](N)[C@H](OCc2ccccc2)C(=O)O)c([N+](=O)[O-])cc1OC (stereo in doubt; 3a) |  |  |  | T1/2 [1]: 57.2 min; IC50 ([7]; mdck): 103 µM |
| COc1cc(C(C)OC(=O)[C@@H](N)[C@H](OCc2ccccc2)C(=O)O)c([N+](=O)[O-])cc1OC (stereo in doubt; 3b) | 45.2 |  | 111 |  |
